Test results from ChEMBL document CHEMBL4411310, “Identification of a novel DGKα inhibitor for XLP-1 therapy by virtual screening” (Eur J Med Chem, 2019).
Blank lines part the entries; values can stand above or below the compound they belong to. The source made the active and inactive calls. The calls are words filed in the database; no cut-off is given here.

What was measured:
[1] = target: T1, Diacylglycerol kinase alpha (Homo sapiens, UniProt P23743); test: Inhibition of OST-tagged DGKalpha (unknown origin) expressed in MDCK cell homogenates assessed as residual activity at 100 uM using DAG as substrate measured after 5 mins in presence of [gamma-32P]ATP by TLC analysis relative to control; type: cell-free
[2] = target: T1, Diacylglycerol kinase alpha; test: Inhibition of DGKalpha in human erythrocytes using OAG as substrate preincubated for 1 min followed by OAG addition and measured after 8 mins in presence of [gamma-32P]ATP; type: cell-based
[3] = target: Diacylglycerol kinase alpha (Sus scrofa, UniProt P20192); test: Inhibition of pig FLAG3-tagged DGKalpha expressed in African green monkey COS7 cells using 1,2-dioleoyl-sn-glycerol as substrate measured after 30 mins by ADP-Glo luminescence assay
[4] = target: T1, Diacylglycerol kinase alpha; test: Inhibition of DGKalpha in OKT3-induced human Jurkat cells harboring SAP ShRNA assessed as restoration of restimulation-induced cell death at 1 uM measured after 24 hrs by trypan blue exclusion method; type: cell-based
Outline: (§1)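 SAP-shRNA or control-shRNA Jurkat cells, 0.5 × 10^5 cells/well in triplicate, in wells left uncoated or precoated for 24 h at 4 °C with anti-CD3 OKT3 (50 μg/ml) or PHA-P (50 μg/ml). Inhibitor at 1 μM or DMSO control for 24 h. Live cells counted by trypan blue exclusion; % cell loss versus untreated controls. At least three experiments.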

[5] = target: T1, Diacylglycerol kinase alpha; test: Inhibition of DGKalpha in PHA-induced human Jurkat cells harboring SAP ShRNA assessed as restoration of restimulation-induced cell death at 1 uM measured after 24 hrs by trypan blue exclusion method; type: cell-based; outline: as §1
[6] = target: T-cell receptor (Homo sapiens) (UniProt P04437+P01848+P04435+P03979); test: Effect on TCR signaling in OKT3-induced human T-cells harboring SiRNA assessed as restoration of restimulation-induced cell death at 1 to 10 uM preincubated for 30 mins followed by OKT3 stimulation and measured 24 hrs post dose by propidium iodide staining based flow cytometry
Outline: (§2)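 PBL from healthy donors, activated with anti-CD3/CD28 and then kept in IL-2. siRNA (SAP or control, 200 pmol) delivered by nucleofection, then 4 days in IL-2. 10^5 cells/well in triplicate; inhibitor (1, 5, 10 μM) added 30 min before OKT3 restimulation (1–500 ng/ml) for 24 h. PI staining, fixed 30 s flow acquisition; % cell loss.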

Jurkat = test: Cytotoxicity against human Jurkat cells assessed as reduction in cell viability at 1 uM after 24 hrs by trypan blue exclusion assay; type: cell-based; outline: as §1
[7] = test system: Serotonin (5-HT) receptor; test: Antagonist activity at serotonin receptor in human PBMC assessed as inhibition of PMA-stimulated superoxide anion generation at 10 uM preincubated for 1 hr followed by PMA-stimulation and measured after 30 mins by spectrophotometric method; conditions: 0.5 h
[8] = target: T1, Diacylglycerol kinase alpha; test: Inhibition of DGKalpha in OKT3-induced human T cells harboring SAP SiRNA assessed as restoration of restimulation-induced cell death at >=5 uM preincubated for 30 mins followed by OKT3 stimulation and measured 24 hrs post dose by propidium iodide staining based flow cytometry; outline: as §2
[9] = target: T1, Diacylglycerol kinase alpha; test: Inhibition of OST-tagged DGKalpha (unknown origin) expressed in MDCK cell homogenates using DAG as substrate measured after 5 mins in presence of [gamma-32P]ATP by TLC analysis; type: cell-free
Outline: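 Doxycycline-induced (1 μg/ml, 2 days) MDCK cells expressing OST-DGKα, homogenized in Hepes pH 8 buffer with EDTA, EGTA, vanadate and protease inhibitors. Initial velocity measured 5 min at 27 °C with saturating 1,2-dioleoyl-sn-glycerol and γ32P-ATP plus 25 μM unlabelled ATP and MgCl2. Stopped with HCl, lipids extracted, separated by TLC, radioactive phosphatidic acid quantified by imager. IC50 from 0.1–100 μM, ≥3 experiments, normalized fit.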

[10] = target: T1, Diacylglycerol kinase alpha; test: Inhibition of DGKalpha in OKT3-induced human T cells harboring SAP SiRNA assessed as restoration of restimulation-induced cell death at 1 to 10 uM preincubated for 30 mins followed by OKT3 stimulation and measured 24 hrs post dose by propidium iodide staining based flow cytometry; outline: as §2
[11] = target: T1, Diacylglycerol kinase alpha; test: Inhibition of DGKalpha in OKT3-induced human T cells harboring SAP siRNA assessed as restoration of TCR-induced NR4A3 upregulation at 10 uM after 4 hrs by RT-PCR analysis; type: cell-based
Outline: (§3)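 Activated PBL transfected with SAP or control siRNA, 4 days in culture. Restimulated with OKT3 (10 μg/ml), with or without inhibitor at 10 μM. After 4 h, NR4A1 and NR4A3 measured by TaqMan qPCR normalised to GUSB. At least four independent experiments.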

T-cell = test: Cytotoxicity against human T cells assessed as cell death at 1 to 10 uM measured after 24 hrs propidium iodide staining based flow cytometry; outline: as §2
[12] = target: T1, Diacylglycerol kinase alpha; test: Inhibition of DGKalpha in OKT3-induced human T cells harboring SAP siRNA assessed as restoration of TCR-induced NR4A1 upregulation at 10 uM after 4 hrs by RT-PCR analysis; type: cell-based; outline: as §3
[13] = target: T1, Diacylglycerol kinase alpha; test: Inhibition of DGKalpha expressed in 293T cell homogenates at 100 uM using DAG as substrate measured after 5 mins in presence of [gamma-32P]ATP by TLC analysis relative to control
[14] = target: Diacylglycerol kinase zeta (Homo sapiens) (UniProt Q13574); test: Inhibition of DGKzeta (unknown origin) expressed in human 293T cells at 100 uM using DAG as substrate measured after 5 mins in presence of [gamma-32P]ATP by TLC analysis
Outline: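 293T cells transiently transfected with the DGKζ plasmid or empty vector; homogenates collected 48 h later. Compound at 100 μM. Reaction run 5 min at 27 °C with saturating 1,2-dioleoyl-sn-glycerol, γ32P-ATP plus 25 μM unlabelled ATP, and MgCl2, at pH 8. Stopped with HCl, lipids extracted and separated by TLC, read by phosphorimaging. At least three experiments in triplicate.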

[15] = Solubility of the compound in DMSO; type: physicochemical
[16] = target: T2, 5-hydroxytryptamine receptor 2C (Homo sapiens, UniProt P28335); test: Binding affinity to 5HT2C receptor (unknown origin)
T2 sequence (P28335 whole entry): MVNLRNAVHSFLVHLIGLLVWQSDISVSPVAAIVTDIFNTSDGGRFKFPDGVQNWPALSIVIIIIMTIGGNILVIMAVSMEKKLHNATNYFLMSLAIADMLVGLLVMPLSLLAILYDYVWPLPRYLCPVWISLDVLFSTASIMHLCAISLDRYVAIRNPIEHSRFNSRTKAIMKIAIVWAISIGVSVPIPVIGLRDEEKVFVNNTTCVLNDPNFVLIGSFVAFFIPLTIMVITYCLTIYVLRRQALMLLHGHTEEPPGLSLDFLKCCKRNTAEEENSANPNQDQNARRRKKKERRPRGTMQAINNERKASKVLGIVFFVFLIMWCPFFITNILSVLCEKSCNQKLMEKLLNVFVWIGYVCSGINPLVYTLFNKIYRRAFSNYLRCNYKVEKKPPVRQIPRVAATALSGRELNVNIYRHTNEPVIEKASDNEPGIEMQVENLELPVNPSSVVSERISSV

[17] = target: Diacylglycerol kinase alpha (Rattus norvegicus, UniProt P51556); test: Inhibition of rat FLAG-tagged DGKalpha expressed in HEK293T cells using DAG as substrate measured after 15 mins in presence of [gamma-32P]ATP by scintillation counting method
Chain of Diacylglycerol kinase alpha (Rattus norvegicus, UniProt P51556) (P51556 whole entry): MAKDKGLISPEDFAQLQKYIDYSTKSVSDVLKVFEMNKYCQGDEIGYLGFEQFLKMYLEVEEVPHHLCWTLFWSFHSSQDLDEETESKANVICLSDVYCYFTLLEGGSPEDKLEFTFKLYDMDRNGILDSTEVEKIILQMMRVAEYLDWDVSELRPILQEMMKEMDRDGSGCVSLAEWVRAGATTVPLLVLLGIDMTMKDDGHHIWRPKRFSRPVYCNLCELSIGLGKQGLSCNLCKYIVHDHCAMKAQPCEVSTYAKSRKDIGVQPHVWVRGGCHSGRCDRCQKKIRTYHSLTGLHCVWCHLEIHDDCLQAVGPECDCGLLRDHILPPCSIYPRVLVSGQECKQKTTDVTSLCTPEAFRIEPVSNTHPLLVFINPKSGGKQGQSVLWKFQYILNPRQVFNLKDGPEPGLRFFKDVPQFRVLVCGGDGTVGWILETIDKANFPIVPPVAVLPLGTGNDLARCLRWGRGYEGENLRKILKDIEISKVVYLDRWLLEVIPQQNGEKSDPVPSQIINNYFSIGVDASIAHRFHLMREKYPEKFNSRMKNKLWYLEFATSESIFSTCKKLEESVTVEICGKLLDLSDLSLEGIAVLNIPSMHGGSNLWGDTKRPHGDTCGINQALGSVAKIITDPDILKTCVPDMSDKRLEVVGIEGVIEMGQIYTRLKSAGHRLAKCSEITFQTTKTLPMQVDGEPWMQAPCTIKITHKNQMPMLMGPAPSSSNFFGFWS

T1 sequence (P23743 whole entry): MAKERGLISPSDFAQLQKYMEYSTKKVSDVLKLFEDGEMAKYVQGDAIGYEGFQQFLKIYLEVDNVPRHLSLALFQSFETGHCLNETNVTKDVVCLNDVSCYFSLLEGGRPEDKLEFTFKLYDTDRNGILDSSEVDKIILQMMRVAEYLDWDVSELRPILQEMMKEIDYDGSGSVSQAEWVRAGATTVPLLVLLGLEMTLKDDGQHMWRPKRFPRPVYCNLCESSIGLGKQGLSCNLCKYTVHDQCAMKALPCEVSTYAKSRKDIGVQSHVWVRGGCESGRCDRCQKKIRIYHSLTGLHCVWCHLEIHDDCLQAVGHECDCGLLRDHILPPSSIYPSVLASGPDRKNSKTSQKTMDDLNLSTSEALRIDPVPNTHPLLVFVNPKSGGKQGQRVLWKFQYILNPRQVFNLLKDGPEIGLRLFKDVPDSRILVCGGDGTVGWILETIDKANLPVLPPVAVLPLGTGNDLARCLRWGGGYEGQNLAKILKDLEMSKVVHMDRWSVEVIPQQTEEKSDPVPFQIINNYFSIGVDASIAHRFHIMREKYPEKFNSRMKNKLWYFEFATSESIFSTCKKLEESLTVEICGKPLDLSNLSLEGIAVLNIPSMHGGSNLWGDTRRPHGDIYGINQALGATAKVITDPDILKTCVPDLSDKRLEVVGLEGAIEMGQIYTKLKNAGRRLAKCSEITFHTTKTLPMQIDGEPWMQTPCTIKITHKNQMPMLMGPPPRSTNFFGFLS
Chain of Diacylglycerol kinase alpha (Sus scrofa, UniProt P20192) (P20192 whole entry): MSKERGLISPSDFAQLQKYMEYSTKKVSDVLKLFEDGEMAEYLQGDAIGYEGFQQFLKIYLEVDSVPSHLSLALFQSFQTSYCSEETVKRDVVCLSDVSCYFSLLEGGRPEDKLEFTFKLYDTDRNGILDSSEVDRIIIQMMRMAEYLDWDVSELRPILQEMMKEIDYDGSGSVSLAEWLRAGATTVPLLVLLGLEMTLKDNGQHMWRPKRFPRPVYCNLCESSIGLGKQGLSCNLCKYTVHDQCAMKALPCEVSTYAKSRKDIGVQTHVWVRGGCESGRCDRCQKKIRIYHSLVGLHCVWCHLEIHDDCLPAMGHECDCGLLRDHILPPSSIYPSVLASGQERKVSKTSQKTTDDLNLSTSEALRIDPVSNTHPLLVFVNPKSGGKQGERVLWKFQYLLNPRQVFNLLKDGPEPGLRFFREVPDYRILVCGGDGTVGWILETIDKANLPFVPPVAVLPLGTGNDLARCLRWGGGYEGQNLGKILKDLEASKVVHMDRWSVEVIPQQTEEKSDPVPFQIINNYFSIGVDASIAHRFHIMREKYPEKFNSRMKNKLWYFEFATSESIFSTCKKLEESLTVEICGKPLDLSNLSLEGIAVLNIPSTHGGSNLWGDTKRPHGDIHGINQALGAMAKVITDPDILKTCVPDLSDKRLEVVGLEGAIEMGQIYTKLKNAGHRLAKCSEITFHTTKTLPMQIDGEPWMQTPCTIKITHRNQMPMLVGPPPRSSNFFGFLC
Chain of Diacylglycerol kinase zeta (Homo sapiens) (Q13574 whole entry): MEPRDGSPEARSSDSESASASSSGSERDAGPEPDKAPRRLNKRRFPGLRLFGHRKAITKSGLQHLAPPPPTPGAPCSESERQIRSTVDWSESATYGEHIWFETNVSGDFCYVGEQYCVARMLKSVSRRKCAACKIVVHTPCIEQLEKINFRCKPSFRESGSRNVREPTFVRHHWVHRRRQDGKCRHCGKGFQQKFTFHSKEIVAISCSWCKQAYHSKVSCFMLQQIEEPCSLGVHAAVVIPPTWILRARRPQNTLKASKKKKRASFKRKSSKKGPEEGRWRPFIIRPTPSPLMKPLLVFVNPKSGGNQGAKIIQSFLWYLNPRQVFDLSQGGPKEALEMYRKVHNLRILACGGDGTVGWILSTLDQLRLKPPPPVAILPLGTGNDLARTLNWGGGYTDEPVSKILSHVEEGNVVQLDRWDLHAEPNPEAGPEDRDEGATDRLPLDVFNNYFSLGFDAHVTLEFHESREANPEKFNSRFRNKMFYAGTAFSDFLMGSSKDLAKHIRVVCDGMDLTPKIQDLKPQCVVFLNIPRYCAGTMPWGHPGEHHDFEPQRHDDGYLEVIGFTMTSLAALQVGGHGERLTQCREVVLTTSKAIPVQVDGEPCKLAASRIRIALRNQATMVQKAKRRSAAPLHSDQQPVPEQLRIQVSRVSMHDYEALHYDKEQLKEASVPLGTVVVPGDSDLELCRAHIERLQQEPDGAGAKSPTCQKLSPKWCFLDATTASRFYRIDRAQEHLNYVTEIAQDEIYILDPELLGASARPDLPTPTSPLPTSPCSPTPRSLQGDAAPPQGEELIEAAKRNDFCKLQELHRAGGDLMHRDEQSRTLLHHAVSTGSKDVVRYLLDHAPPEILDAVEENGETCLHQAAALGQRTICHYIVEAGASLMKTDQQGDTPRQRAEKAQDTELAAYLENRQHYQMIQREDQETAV

Activity [1]: 49%
Compound: O=c1c2ccccc2[nH]c(=S)n1CCN1CCN(Cc2ccccc2)CC1

Compound: CC[C@H](C)[C@@H](OC(C)=O)[C@@H](C)C1=CC(=O)C2=C(O[C@]3(C)CC[C@H]4O[C@@H](C(C)(C)O)CC[C@]4(C)[C@H]3[C@@H]2O)C1=O [COCHLIOQUINONE A]
Ki [2]: 2.26 µM

Compound: O=C1/C(=C\C=C\c2ccco2)SC(=S)N1NS(=O)(=O)c1ccccc1
IC50 [3]: 0.6 µM
inhibition [4]: Active
inhibition [5]: Active
Activity [6]: Active
Activity (Jurkat): Toxic
inhibition (INH) [7]: Not Active
inhibition [8]: Active

Compound: Cc1ccc2c(C(=O)CN3CCN(C(=O)c4ccco4)CC3)c(C)[nH]c2c1
IC50 [9]: 4.28 to 4.3 µM
inhibition [10]: Active
Activity [1]: 4%
inhibition [11]: Active
Activity (T-cell): Non-Toxic
inhibition [4]: Active
inhibition [12]: Active
inhibition [5]: Active
Activity [6]: inactive
Activity (Jurkat): Non-Toxic
inhibition [13]: 93%
inhibition (INH) [7]: Not Active
inhibition [14]: inactive

Activity [1]: 72%
Compound: O=C(CN1CCN(Cc2ccccc2)CC1)c1c[nH]c2ccccc12

solubility [15]: Insoluble
Compound: O=C(CN1CCC(n2nnc3ccccc32)CC1)N(C1CCCCC1)C1CCCCC1

Activity [1]: 75%
Compound: O=C(Cn1cnc2sccc2c1=O)N1CCN(C(c2ccccc2)c2ccccc2)CC1

Compound: Cc1nc2n(c(=O)c1CCN1CCC(c3noc4cc(F)ccc34)CC1)CCCC2 [RISPERIDONE]
solubility [15]: Insoluble

Activity [1]: 39%
Compound: O=c1c2ccccc2[nH]c(=S)n1CCCN1CCN(c2cccc(Cl)c2)CC1

Compound: O=C(Cc1cn2ccsc2n1)N1CCN(C(c2ccccc2)c2ccccc2)CC1
Activity [1]: 64%

Compound: O=c1c2ccccc2[nH]c(=S)n1CCN1CCC(=C(c2ccc(F)cc2)c2ccc(F)cc2)CC1 [DIACYLGLYCEROL KINASE INHIBITOR II]
IC50 [9]: 10.6 µM
Activity [1]: 28%
IC50 [3]: 18 µM
inhibition [13]: 81%
inhibition [14]: inactive

inhibition (INH) [7]: Active
Compound: O=C(c1ccc(F)cc1)C1CCN(CCn2c(=O)[nH]c3ccccc3c2=O)CC1 [KETANSERIN]
inhibition [10]: inactive
Activity (T-cell): Non-Toxic
inhibition [4]: Active
inhibition [5]: Active
Activity [6]: inactive
Activity (Jurkat): Non-Toxic

Activity [1]: 75%
Compound: COc1ccccc1N1CCN(CCCNc2cc(=O)n(C)c(=O)n2C)CC1

Activity [1]: 57%
Compound: COc1ccccc1CCN1CCC(CN(C)C(=O)C2=CCCCC2)CC1

Activity [1]: 50%
Compound: O=C1C(=O)N(C2CCCC2)C(=O)N1CN1CCC(Cc2ccccc2)CC1

Compound: Cc1nc2sccn2c(=O)c1CCN1CCC(=C(c2ccc(F)cc2)c2ccc(F)cc2)CC1 [RITANSERIN]
IC50 [9]: 16.7 µM
inhibition [10]: Active
Activity [1]: 17%
Activity (T-cell): Non-Toxic
Ki [16]: 0.00071 µM
inhibition [4]: Active
inhibition [12]: Active
inhibition [5]: Active
Activity [6]: inactive
Activity (Jurkat): Non-Toxic
inhibition (INH) [7]: Active

Compound: CCCCCCCC(=O)OCCOC(=O)CCCCCCC [ETHYLENE GLYCOL DIOCTANOATE]
Ki [2]: 58 µM

Compound: Cc1nc2sccn2c(=O)c1CCN1CCC(=C(c2ccccc2)c2ccc(F)cc2)CC1
IC50 [9]: 19.7 to 19.8 µM
IC50 [2]: 3.8 µM
Activity [1]: 27%
IC50 [3]: 25 µM
IC50 [17]: 20 µM
inhibition [13]: 68%
inhibition [14]: inactive

Activity [1]: 68%
Compound: O=C(NCC(=O)N1CCN(C(c2ccccc2)c2ccccc2)CC1)c1ccco1

Activity [1]: 68%
Compound: O=C1CC2(CCCC2)C(=O)N1CN1CCN(C(c2ccccc2)c2ccccc2)CC1

Activity [1]: 67%
Compound: COc1ccccc1OCCCN1CCN(C(=O)c2ccc(=O)[nH]n2)CC1

Activity [1]: 62%
Compound: O=C(CCCN1CCC(O)(c2ccc(Cl)cc2)CC1)c1ccc(F)cc1

Compound: C/C=C(\C)[C@@H](OC(C)=O)[C@@H](C)C1=CC(=O)C2=C(O[C@]3(C)CC[C@H]4O[C@@H](C(C)(C)O)CC[C@]4(C)[C@H]3[C@@H]2O)C1=O [STEMPHONE]
Ki [2]: 3.32 µM
